Compounds with a hit are over-represented: about 2.9% of the library has one in this group of screens.
SENP1 inh = blocks the human SENP1 SUMO protease catalytic domain; Q9P0U3; recombinant SENP1 catalytic domain, CyPet-SUMO1-YPet FRET cleavage; inhibition, % at 10 µM; 360,000 tested, 0.21% active; AID 624204;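 active = inhibition at least 30% at 10 µM, raw YFP signal under a set limit, fluorescence ratio 0.5 to 1.5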;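 also: 0% = enzyme with DMSO and 100% = no enzyme wells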
Target sequence (Q9P0U3 419-644 limits assumed): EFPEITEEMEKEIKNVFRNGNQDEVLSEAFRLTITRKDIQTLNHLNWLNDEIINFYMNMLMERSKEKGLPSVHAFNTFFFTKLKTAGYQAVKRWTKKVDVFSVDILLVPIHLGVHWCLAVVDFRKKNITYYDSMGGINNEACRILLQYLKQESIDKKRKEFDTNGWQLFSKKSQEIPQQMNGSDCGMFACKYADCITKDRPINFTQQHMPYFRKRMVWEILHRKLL
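material = recombinant human SENP1 catalytic domain, His6-tagged | quantity = 20 pM enzyme | reagent = 25 nM SUMO1 FRET substrate | compound dosing = 10 µM single point, 0.5% DMSO | timing = 50 min enzyme reaction, room temperature, light-protected | detection = FRET, CFP and YFP emission | control set = no-enzyme low, enzyme-DMSO high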
HSP90 refold inh = blocks HSP90-mediated luciferase refolding in reticulocyte lysate; 290,000 tested, 0.91% active; Rabbit reticulocyte lysate, luciferase refolding luminescence, 3 h; inhibition, % at 5.6 µM;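 active = inhibition above the screen-wide mean plus 3 SD, computed separately per campaign, cut at about 16% in these data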;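 also: 0% = DMSO wells and 100% = 60 µM geldanamycin wells; inhibitors lower the luminescence because luciferase stays unfolded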
SENP8 block-1 = inhibitors of human SENP8 protease; Q96LD8; purified SENP8, Z-RLRGG-aminoluciferin cleavage, luminescence; inhibition, % at 10 µM; 330,000 tested, 1.2% active; in the data active = inhibition above about 50%
SENP8 block-2 = inhibitors of human SENP8 protease; Q96LD8; recombinant SENP8, Nedd8 substrate fluorescence; inhibition, % at 20 µM; 360,000 tested, 0.64% active; AID 602440; in the data active = inhibition mostly above about 40%, no sharp cut-off; inactive = mostly below about 27%
SENP7 block = SENP7 protease inhibition. recombinant SENP7, Z-RLRGG-aminoluciferin luminescence, 40 min. inhibition, % at 5 µM. 330,000 tested, 1.5% active. AID 434973;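 active = inhibition above about 50% at the single test dose, limit read from the data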;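 also: plate controls were DMSO with enzyme for no effect and no enzyme buffer wells for full effect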
Target sequence (Q9BQF6 706-1050 limits assumed): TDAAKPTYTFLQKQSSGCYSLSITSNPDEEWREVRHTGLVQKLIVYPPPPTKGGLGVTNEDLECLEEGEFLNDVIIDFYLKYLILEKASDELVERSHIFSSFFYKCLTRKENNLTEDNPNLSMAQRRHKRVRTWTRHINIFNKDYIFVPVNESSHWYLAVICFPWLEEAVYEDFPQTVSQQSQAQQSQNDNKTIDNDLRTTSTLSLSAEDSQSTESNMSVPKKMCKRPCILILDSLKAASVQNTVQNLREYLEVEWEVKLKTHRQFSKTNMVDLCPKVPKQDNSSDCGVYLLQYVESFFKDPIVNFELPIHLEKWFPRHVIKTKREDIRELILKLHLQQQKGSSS
SENP6 inh = blocks the human protease SENP6; Q9GZR1; Recombinant SENP6 catalytic domain, aminoluciferin luminescence; inhibition, % at 10 µM; 330,000 tested, 1.8% active;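 active = inhibition above about 50% at the single tested dose, limit read from the data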;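 also: plate controls were DMSO wells with enzyme for no effect and DMSO wells lacking enzyme for full effect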
SENP1 inh conf = confirmation of human SENP1 SUMO protease inhibitors. shares compounds with SENP1 inh. recombinant SENP1, CyPet-SUMO1-YPet FRET cleavage. inhibition, % at 10 µM. 520 tested, 34% active; in the data active = inhibition mostly above about 35%, no sharp cut-off; inactive = mostly below about 32%;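 also: 0% = enzyme with DMSO and 100% = no enzyme control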
SENP1 kin conf = SENP1 (human) inhibition, kinetic confirmation. shares compounds with SENP1 inh. recombinant SENP1, CyPet-SUMO1-YPet FRET kinetic cleavage. inhibition, % at 10 µM. 520 tested, 26% active; in the data active = inhibition mostly above about 32%, no sharp cut-off; inactive = mostly below about 29%;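 also: 0% = DMSO with enzyme and 100% = no enzyme substrate only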
Active calls of the source: *.

What do the screens show for `Cc1cc(C)c(C)c(N=Nc2nc3ccccc3n2C)c1C`?
SENP1 inh: 4; HSP90 refold inh: 3; SENP8 block-1: 8; SENP8 block-2: -220; SENP7 block: 6; SENP6 inh: 33

Results for O=C(N/N=C/c1ccc(OCc2ccccc2)cc1)c1cccs1 ?
SENP1 inh: -1; HSP90 refold inh: -4; SENP8 block-1: 2; SENP8 block-2: -46; SENP7 block: 22; SENP6 inh: -7

How did CC(=NNc1ccc([N+](=O)[O-])cn1)c1ccc(N)cc1 do in these assays?
SENP1 inh: 41*; SENP8 block-2: 58*; SENP1 inh conf: 22; SENP1 kin conf: 13

What do the screens show for `Nc1cc(C(=O)OCC(=O)c2ccc(CC(=O)N3CCOCC3)s2)ccc1Cl`?
SENP1 inh: -32; SENP8 block-1: -3; SENP8 block-2: -32; SENP7 block: -9; SENP6 inh: -11

How did O=C(c1ccc([N+](=O)[O-])s1)N1CCc2ccccc21 do in these assays?
SENP1 inh: 55*; HSP90 refold inh: -2; SENP8 block-1: -13; SENP8 block-2: 24; SENP7 block: 4; SENP6 inh: -4; SENP1 inh conf: 11; SENP1 kin conf: 11

How did CCN(CC)S(=O)(=O)c1cc([N+](=O)[O-])ccc1N=Nc1c(O)[nH]c2ccccc12 do in these assays?
SENP1 inh: 46*; HSP90 refold inh: 0; SENP8 block-2: 43*; SENP1 inh conf: 4; SENP1 kin conf: 3

What do the screens show for `O=C(N1CCCC1)C12CCC3CC(CC(C3)C1)C2`?
SENP1 inh: 6; HSP90 refold inh: 6; SENP8 block-1: 3; SENP8 block-2: 26; SENP7 block: 9; SENP6 inh: 8

What do the screens show for `COc1ccc(N/N=C(/C)c2cnnc(-c3ccccc3)n2)cc1`?
SENP1 inh: 66*; HSP90 refold inh: 4; SENP8 block-1: 1; SENP8 block-2: 36; SENP7 block: 3; SENP6 inh: 5; SENP1 inh conf: 10; SENP1 kin conf: 10

What do the screens show for `N#Cc1c(N)nc(SCc2ccncc2)c(C#N)c1-c1cccs1`?
SENP1 inh: 3; HSP90 refold inh: -2; SENP8 block-1: -7; SENP8 block-2: -62; SENP7 block: -3; SENP6 inh: -9

Results for CCOC(=O)[C@@H](NC(=O)/C=C/[C@H]1O[C@@H](n2ccc(=O)[nH]c2=O)[C@H](O)[C@@H]1O)C(C)C ?
SENP1 inh: -2; SENP8 block-2: 12

What do the screens show for `CNc1ccc(/C=C(\C#N)c2ccccn2)cc1[N+](=O)[O-]`?
SENP1 inh: 46*; HSP90 refold inh: 3; SENP8 block-1: 0; SENP8 block-2: 35; SENP7 block: 15; SENP6 inh: -29; SENP1 inh conf: 31; SENP1 kin conf: 23

What do the screens show for `Nc1ccc2c(c1)-c1ccc(F)cc1C2=O`?
SENP1 inh: 82*; SENP8 block-2: 22; SENP1 inh conf: 49*; SENP1 kin conf: 27

What do the screens show for `O=C(O)c1ccc(N/N=C/c2cccc3nccnc23)cc1`?
SENP1 inh: 53*; HSP90 refold inh: 8; SENP8 block-1: -2; SENP8 block-2: 32; SENP7 block: 5; SENP6 inh: 14; SENP1 inh conf: 46*; SENP1 kin conf: 39*

What do the screens show for `Cc1cc(NC(=O)C(C)C)ncc1NC(=O)c1cccc(F)c1`?
SENP1 inh: 1; HSP90 refold inh: -2; SENP8 block-1: -7; SENP8 block-2: 11; SENP7 block: -13; SENP6 inh: -17

How did COc1cc(/C=C2\SC(=S)N(CC(=O)O)C2=O)ccc1OC(=O)c1ccco1 do in these assays?
SENP1 inh: 39*; HSP90 refold inh: -1; SENP8 block-1: -14; SENP8 block-2: 24; SENP7 block: 1; SENP6 inh: 3; SENP1 inh conf: 83*; SENP1 kin conf: 63*

How did Cc1cc(C)n(CCNC(=O)[C@H]2O[C@@H](n3ccc(=O)[nH]c3=O)[C@H](O)[C@@H]2O)n1 do in these assays?
SENP1 inh: -2; SENP8 block-2: 16

How did CCCN1CCN(CC(=O)NCC(=O)Nc2cccc(C)c2C)CC1 do in these assays?
SENP1 inh: 0; SENP8 block-1: 1; SENP8 block-2: 6; SENP7 block: -2; SENP6 inh: -5

Results for O=C(Nc1ccncc1)c1ccc2ccccc2c1 ?
SENP1 inh: 1; HSP90 refold inh: -2; SENP8 block-1: -10; SENP8 block-2: 17; SENP7 block: 16; SENP6 inh: -14

What do the screens show for `CCN1/C(=C/C=C2/SC(=Nc3cccc4ncccc34)N(C)C2=O)Sc2ccccc21`?
SENP1 inh: 37*; SENP8 block-2: 27; SENP1 inh conf: 4; SENP1 kin conf: 8

What do the screens show for `C/C(=N\NC(=O)c1ccccc1F)c1ccc2c(c1)Nc1ccccc1S2`?
SENP1 inh: 35*; HSP90 refold inh: 4; SENP8 block-1: -10; SENP8 block-2: 26; SENP7 block: 1; SENP6 inh: -9; SENP1 inh conf: 60*; SENP1 kin conf: 39*

Results for COC(=O)c1ccc(/C=C2\SC(=S)N(CCCC(=O)N3CCOCC3)C2=O)cc1 ?
SENP1 inh: 0; SENP8 block-2: 2

Results for O=C(N1CCOCC1)N1CCC(n2nnc3cc(F)ccc32)CC1 ?
SENP1 inh: 30*; HSP90 refold inh: 3; SENP8 block-1: 4; SENP8 block-2: 16; SENP7 block: -2; SENP6 inh: 31; SENP1 inh conf: 29; SENP1 kin conf: 14

Results for Cc1cc2c(C)nc(N/N=C/c3ccc([N+](=O)[O-])cc3)nc2o1 ?
SENP1 inh: 36*; HSP90 refold inh: 8; SENP8 block-2: 11; SENP1 inh conf: 32; SENP1 kin conf: 19

How did C[C@@H]1CN(C(=O)c2nc3ccc(Cl)cn3c2CN(C)CCc2cnn(C)c2)C[C@H](C)O1 do in these assays?
SENP1 inh: -2; HSP90 refold inh: -3; SENP8 block-1: -8; SENP8 block-2: -5; SENP7 block: -3; SENP6 inh: 4

What do the screens show for `Fc1ccc(-c2cnn3c(-c4cccs4)ccnc23)cc1`?
SENP1 inh: 56*; HSP90 refold inh: 0; SENP8 block-2: 32; SENP1 inh conf: 24; SENP1 kin conf: 19

Source: PubChem
